According to ChEMBL document CHEMBL1949536, “Gliotoxin analogues from a marine-derived fungus, Penicillium sp., and their cytotoxic and histone methyltransferase inhibitory activities” (J Nat Prod, 2012):
pIC50: −log10 of the molar value. Active and inactive are the calls of the source. The rule behind the calls is not given here.

Columns and labels:
P388 = assay: Cytotoxicity against mouse P388 cells after 96 hrs by MTT assay; format: functional, cell-based; details: P388, 96 h
Procedure, shortened: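 P388 cells grown in RPMI-1640 with 10% FBS, kanamycin and 2-hydroxyethyl disulfide at 37 °C, 5% CO2; seeded at 1 × 10⁴ cells/mL, test solution in RPMI-1640 added, 96 h incubation. MTT (1 mg/mL) added for 3 h, cells dissolved in DMSO after centrifugation; IC₅₀ determined.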

[1] = target: T1, Histone-lysine N-methyltransferase EHMT2 (Homo sapiens, UniProt Q96KQ7); assay: Inhibition of HMT-G9a using S-adenosylmethionine and biotinylated H3 peptide after 1 hr
T1 sequence (Q96KQ7 whole entry): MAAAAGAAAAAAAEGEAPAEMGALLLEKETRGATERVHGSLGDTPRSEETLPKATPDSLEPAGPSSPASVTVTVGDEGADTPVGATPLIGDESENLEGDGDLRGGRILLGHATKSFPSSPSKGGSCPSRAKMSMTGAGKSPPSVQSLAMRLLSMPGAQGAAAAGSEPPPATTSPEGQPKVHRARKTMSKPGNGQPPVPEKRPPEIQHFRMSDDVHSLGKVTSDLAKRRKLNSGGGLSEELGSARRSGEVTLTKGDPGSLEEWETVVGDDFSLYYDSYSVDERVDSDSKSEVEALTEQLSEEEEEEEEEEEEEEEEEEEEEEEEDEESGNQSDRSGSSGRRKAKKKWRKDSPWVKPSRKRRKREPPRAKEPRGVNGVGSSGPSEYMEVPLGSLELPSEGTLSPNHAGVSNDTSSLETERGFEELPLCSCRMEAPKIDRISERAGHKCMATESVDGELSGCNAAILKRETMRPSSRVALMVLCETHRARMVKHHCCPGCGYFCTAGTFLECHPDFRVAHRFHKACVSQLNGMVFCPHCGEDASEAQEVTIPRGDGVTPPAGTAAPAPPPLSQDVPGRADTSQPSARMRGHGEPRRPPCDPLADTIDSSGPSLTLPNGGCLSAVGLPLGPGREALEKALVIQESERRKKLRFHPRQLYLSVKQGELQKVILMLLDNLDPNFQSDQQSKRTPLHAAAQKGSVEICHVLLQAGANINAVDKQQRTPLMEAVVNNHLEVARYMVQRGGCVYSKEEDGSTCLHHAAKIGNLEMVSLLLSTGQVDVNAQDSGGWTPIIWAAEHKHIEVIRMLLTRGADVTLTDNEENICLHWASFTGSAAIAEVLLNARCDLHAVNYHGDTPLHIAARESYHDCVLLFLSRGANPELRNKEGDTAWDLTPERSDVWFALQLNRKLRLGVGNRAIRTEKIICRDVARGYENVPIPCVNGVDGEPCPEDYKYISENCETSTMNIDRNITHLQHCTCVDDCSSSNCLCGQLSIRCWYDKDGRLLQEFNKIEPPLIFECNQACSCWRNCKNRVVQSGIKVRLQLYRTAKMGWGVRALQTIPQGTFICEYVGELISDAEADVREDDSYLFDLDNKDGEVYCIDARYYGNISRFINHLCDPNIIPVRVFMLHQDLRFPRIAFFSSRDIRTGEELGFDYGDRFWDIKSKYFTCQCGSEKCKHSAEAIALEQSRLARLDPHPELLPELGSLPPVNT
Procedure, shortened: (§1)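 GST-G9a (200 ng) or His-Set7/9 (931 ng) with BSA preincubated with compound (DMSO) in Tris-HCl pH 8.5 buffer with MgCl₂, KCl, 2-mercaptoethanol, sucrose, 1 h rt; then SAM (50 ng) and biotinylated H3 peptide (50 ng), 37 °C 2 h, boiled. Captured on streptavidin plate; G9a: anti-methylated-lysine antibody, Set7/9: anti-dimethyl-H3K4 antibody; HRP secondary, TMB, A650.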

[2] = target: T2, Histone-lysine N-methyltransferase SETD7 (Homo sapiens) (UniProt Q8WTS6); assay: Inhibition of HMT-set7/9 using S-adenosylmethionine and biotinylated H3 peptide at 100 uM after 1 hr; procedure, shortened: as §1
T2 sequence (whole entry): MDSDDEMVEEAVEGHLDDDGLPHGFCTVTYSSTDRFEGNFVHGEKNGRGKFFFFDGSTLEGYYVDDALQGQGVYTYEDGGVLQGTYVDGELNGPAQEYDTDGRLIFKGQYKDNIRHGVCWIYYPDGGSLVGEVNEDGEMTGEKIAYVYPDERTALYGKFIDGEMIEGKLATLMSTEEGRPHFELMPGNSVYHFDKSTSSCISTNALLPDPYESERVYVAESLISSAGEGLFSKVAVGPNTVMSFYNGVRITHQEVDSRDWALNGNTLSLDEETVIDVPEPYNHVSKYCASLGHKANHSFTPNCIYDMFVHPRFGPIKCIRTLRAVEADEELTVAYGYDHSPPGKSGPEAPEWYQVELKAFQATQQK

C=C1C(=O)N2[C@H]3C(=CC=C[C@@H]3O)C[C@@]2(SC)C(=O)N1C
pIC50 (P388): 5.47 | pIC50 [1]: < 4.00 | inhibition [2]: inactive

CN1C(=O)[C@]23Cc4ccccc4N2C(=O)[C@@]1(CO)SS3
pIC50 (P388): 7.24 | pIC50 [1]: 4.26 | inhibition [2]: inactive

CN1C(=O)[C@]23Cc4cccc(O)c4N2C(=O)[C@@]1(CO)SS3
pIC50 (P388): 7.25 | pIC50 [1]: 5.59 | inhibition [2]: inactive

CS[C@]1(CO)C(=O)N2[C@H]3C(=CC=C[C@@H]3O)C[C@@]2(SC)C(=O)N1C [BIS(DETHIO)BIS(METHYLTHIO)GLIOTOXIN]
pIC50 (P388): 6.96 | pIC50 [1]: < 4.00 | inhibition [2]: inactive

CS[C@]1(CO)C(=O)N2c3c(O)cccc3C[C@@]2(SC)C(=O)N1C [DEHYDROBIS(METHYLTHIO)GLIOTOXIN]
pIC50 (P388): 6.96 | pIC50 [1]: 4.24 | inhibition [2]: inactive

CN1C(=O)[C@]23CC4=CC=C[C@H](O)[C@H]4N2C(=O)[C@@]1(CO)SSSS3 [GLIOTOXIN G]
pIC50 (P388): 7.70 | pIC50 [1]: 5.68 | inhibition [2]: inactive

CN1C(=O)[C@]23CC4=CC=C[C@H](O)[C@H]4N2C(=O)[C@@]1(CO)SS3 [GLIOTOXIN]
pIC50 (P388): 7.62 | pIC50 [1]: 5.19 | inhibition [2]: inactive
